Measurements as given in ChEMBL document CHEMBL1130234 (J Med Chem, 1997).

Assays:
[1] = biological target: T1, Arachidonate 5-lipoxygenase (Bos taurus, UniProt Q9BEG3); experiment: 5-LO inhibitory activity was determined by inhibition of LTB4 biosynthesis in bovine polymorphonuclear leukocytes (PMNL); type: functional, cell-based
T1 sequence (Q9BEG3 whole entry): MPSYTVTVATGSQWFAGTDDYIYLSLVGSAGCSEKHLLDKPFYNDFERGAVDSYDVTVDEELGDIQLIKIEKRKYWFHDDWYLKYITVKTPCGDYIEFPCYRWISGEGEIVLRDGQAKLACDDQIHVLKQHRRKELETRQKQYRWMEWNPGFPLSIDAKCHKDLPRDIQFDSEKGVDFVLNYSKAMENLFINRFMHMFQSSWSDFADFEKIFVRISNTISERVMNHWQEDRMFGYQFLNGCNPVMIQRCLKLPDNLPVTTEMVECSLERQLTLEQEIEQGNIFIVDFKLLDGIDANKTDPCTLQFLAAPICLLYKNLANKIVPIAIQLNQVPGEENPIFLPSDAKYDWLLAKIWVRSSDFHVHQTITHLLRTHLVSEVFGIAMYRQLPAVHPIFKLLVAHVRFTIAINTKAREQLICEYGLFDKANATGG
Method in brief: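 LTB4 biosynthesis measured in bovine polymorphonuclear leukocytes, with NDGA as the standard inhibitor; N = 3 or more, significance versus control at P < 0.01.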

HaCaT [2] = experiment: Cytotoxic activity (2 uM) was measured by the amount of LDH (mU) release in HaCaT cells.; type: functional, Homo sapiens
Method in brief: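 HaCaT cells exposed to test compound at 2 μM; LDH activity (mU) released into the culture medium measured and compared with vehicle control; N = 3.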

[3] = Partition coefficient (logP); type: physicochemical; conditions: octanol/water
HaCaT [4] = experiment: Antiproliferative (inhibition of cell growth) activity against HaCaT cells (human keratinocyte line); type: functional, cell-based
Method in brief: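 HaCaT human keratinocytes treated for 48 h. Proliferation assessed by directly counting dispersed cells under a phase-contrast microscope; N = 3, significance versus control at P < 0.01.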

[5] = Antioxidant potential was assessed from reducing activity against 2,2,di-phenyl-1-picrylhydrazyl.

Compound	IC50 [1] [µM]	LDH (HaCaT [2]) [mU]	logP [3]	IC50 (HaCaT [4]) [µM]	kDPPH [5] [M⁻¹ s⁻¹]
O=C1c2ccccc2Cc2ccccc21 [ANTHRONE]	2	165	3.46	> 5	< 2
Nc1cccc2c1Cc1ccccc1C2=O	20		2.46	> 5	15.3
O=C1c2c(O)cccc2C(C(=O)c2ccccc2)c2cccc(O)c21			3.81	> 5	
CCC1c2cccc(O)c2C(=O)c2c(O)cccc21	> 30	161	4.37	> 5	< 2
O=C1c2c(O)cccc2C([C@@H]2O[C@H](CO)[C@@H](O)[C@H](O)[C@H]2O)c2cc(CO)cc(O)c21 (some centres not stated) [ALOIN]	> 30		1.83	> 5	< 2
CCCCc1ccc2c(c1O)C(=O)c1c(O)cccc1C2	> 30		5.89	> 5	6.5
Cc1ccc2c(c1O)C(=O)c1c(O)cccc1C2	> 30	126	4.99	1.5	17.2
O=Cc1ccc2c(c1O)C(=O)c1c(O)cccc1C2	6		4.06	> 5	> 100
O=C1C=CC(=O)c2c(O)cccc21 [JUGLONE]	17	384		0.8	6.6
CCC(=O)c1ccc2c(c1O)C(=O)c1c(O)cccc1C2			4.59	3.3	> 100
O=C1c2c(O)cccc2C(OCc2ccccc2)c2cccc(O)c21	> 30		4.25	3.8	
O=C1c2ccccc2Cc2cccc(O)c21	13	170	3.99	> 5	9.6
O=C1c2c(O)cccc2C(SCc2ccccc2)c2cccc(O)c21	> 30		4.87		> 100
O=C1c2ccccc2Cc2c1ccc(O)c2O	4	144	3.81	> 5	> 100
O=C1c2c(O)cccc2Cc2cccc(O)c21 [ANTHRALIN]		294			24.2
Cc1cc(O)c2c(=O)c3c(O)cc(O)c4c5c(O)cc(O)c6c(=O)c7c(O)cc(C)c8c1c2c(c34)c(c78)c65 [HYPERICIN]	> 30	159	5.02	1.7	3.66
O=C1c2cccc(O)c2Cc2c(O)cccc21	4	144	2.17	> 5	< 2
Nc1cccc2c1C(=O)c1ccccc1C2	28		2.45	> 5	50.5
O=C1c2c(Cl)cccc2Cc2cccc(Cl)c21	4		3.51	> 5	< 2
N=C1c2c(O)cccc2Cc2cccc(O)c21	> 30	137	4.72	0.5	2.7
c1ccc2cc3ccccc3cc2c1	> 30	131		> 5	
O=CC1c2cccc(O)c2C(=O)c2c(O)cccc21		124	2.79	1.9	< 2

Compound	IC50 [1] [µM]	LDH (HaCaT [2]) [mU]	logP [3]	IC50 (HaCaT [4]) [µM]	kDPPH [5] [M⁻¹ s⁻¹]
O=C1c2cccc(OCc3ccccc3)c2Cc2c(OCc3ccccc3)cccc21			5.73	> 5	3.2
CC(C)=CCc1c(C)cc(O)c2c1Cc1c(CC=C(C)C)c(O)cc(O)c1C2=O	25		6.56	> 5	8.2
CN(C)C=C1c2cccc(O)c2C(=O)c2c(O)cccc21	21		3.18	2.1	16.2
O=C(O)c1cc(O)c2c(c1)Cc1cccc(O)c1C2=O	3		2.96	> 5	> 100
O=C(c1ccccc1)c1cccc2c1C(=O)c1c(O)cccc1C2	27		3.99	4.3	39.6
O=C1c2c(O)cccc2C(O)c2cccc(O)c21	> 30		2.91	> 5	< 2
Cc1cc(O)c2c(c1)Cc1cc(O)cc(O)c1C2=O [EMODIN ANTHRONE]		114	3.9	> 5	21.4
O=C1c2cccc(O)c2Cc2cccc(O)c21		191	3.51	4.3	13.5
N#Cc1ccc2c(c1O)C(=O)c1c(O)cccc1C2	8		3.16	4.2	> 100
O=C1C=CC(=O)c2c(O)ccc(O)c21 [NAPHTHAZALIN]		247	3.7	0.7	41.5
O=C1c2c(O)cccc2C(Br)c2cccc(O)c21	> 30		3.94	> 5	12.7
CC(C)=CCc1c(C)c(CC=C(C)C)c2c(c1O)C(=O)c1c(O)cc(O)c(CC=C(C)C)c1C2 [HARUNGANOL B]	> 30		8.01	> 5	3.1
COc1cccc2c1C(=O)c1c(cccc1OC)C2	> 30	144	3.88	> 5	
Oc1cccc(O)c1O [PYROGALLOL]	4		1.19	> 5	> 100
O=C1c2ccccc2Cc2ccc(O)c(O)c21	4		3.19	1.9	41.5
COc1cccc2c1Cc1c(O)cccc1C2=O		141	2.6	> 5	< 2
O=C(c1ccccc1O)c1ccccc1O [2,2'-DIHYDROXYBENZPHENONE]	> 30		2.66	> 5	2.1
COC1c2cccc(O)c2C(=O)c2c(O)cccc21	> 30	146	3.96	1.1	
COc1cccc2c1C(=O)c1c(O)cccc1C2		179	3.44	3.1	4.6
c1ccc2c(c1)Cc1ccccc1C2	> 30		4.06	> 5	
O=C1c2cccc(Cl)c2Cc2c(Cl)cccc21			5.05	2.1	3.4
CCSC1c2cccc(O)c2C(=O)c2c(O)cccc21	> 30		2.97		> 100
